In ChEMBL document CHEMBL4513216, “Probing the Open Global Health Chemical Diversity Library for Multistage-Active Starting Points for Next-Generation Antimalarials” (ACS Infect Dis, 2020):

Assay: Toxicity liver stage against HepG2, at 10uM
Assay type: cell-based
Set-up: test concentration 10 uM, cell line HepG2-A16-CD81EGFP
Conditions: human, HepG2-A16-CD81EGFP cells; read-out: INHIBITION
Method in brief: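 Uninfected HepG2-A16-CD81EGFP cells, 3 × 10^3 per well, 1536-well, plated on prespotted compound at 10 μM final, parasite-free screening media added to match infected plates; puromycin 10 μM positive, DMSO 0.5% negative; run in parallel with 48 h PbLuc assay at 37 °C, 5% CO2; viability by CellTiter-Glo luminescence, normalized to controls.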

Compound | cytotoxicity at 10 µM [%]
N#Cc1cccc(N2CCOCC3(CCCN(C(=O)NC4CC4)C3)C2)c1 (stereo unspecified) | 14.1
Cc1cc(C)n(CC2CN(Cc3nc(-c4ccoc4)no3)CCO2)n1 (stereo unspecified) | -8.13
Fc1ccc2[nH]c3c(c2c1)CCN1C(c2ccccn2)N2CCC31CC2 (stereo unspecified) | 6.16
CC(c1cccnc1)N1CCN(CCc2ccccn2)CC1 (stereo unspecified) | -6.18
CN(C)CCn1cc(NC(=O)NC(C)(C)c2nccs2)cn1 | -2.85
CSCC(C)(O)CNS(=O)(=O)c1ccc(F)cc1 (stereo unspecified) | -8.06
CC1(C)CN(Cc2c[nH]c(CC3CCCC3)n2)CC[C@]1(C)O | 2.74
CCCn1ccnc1CN1CCC(Oc2cccc(F)c2)(C(=O)O)CC1 | 1
CC(NC(=O)COC1CCCC1)c1nc(-c2ccccc2)c[nH]1 (stereo unspecified) | 4.24
Cc1nccn1Cc1nnc(C2CCCN(c3cnccn3)C2)n1C (stereo unspecified) | 2.73
O=C(Cc1cccc(O)c1)N1CCCC(O)(CN2CCOCC2)CC1 (stereo unspecified) | -3.28
O=C(Nc1ccccc1)N1CC(C(=O)N2CCCC2)C2(CCOCC2)C1 (stereo unspecified) | -82.4
O=C(CCc1ccccc1)Nc1ncccc1OC(F)F | -3.45
CC(C)NC(=O)C1CN(C(N)=O)Cc2ccnn2C1 (stereo unspecified) | -8.68
CC(=O)N1CCC(NC(=O)CN2CCCc3c(C)ccc(F)c32)CC1 | -5.82
O=C(c1ccccc1F)N1CC[C@@H]2CN(c3ncccn3)CCO[C@@H]2C1 | -78.1
CN(C)c1ccc(NC(=O)N2CCCCC2c2ncc[nH]2)cn1 (stereo unspecified) | -1.78
Cc1ccc(NC(=O)c2cccc(OCc3nnnn3C)c2)nc1 | 4.4
COc1ccc(N2CCN(C(=O)OC(C)(C)C)C(C(=O)O)C2)cc1 (stereo unspecified) | -0.318

Compound | cytotoxicity at 10 µM [%]
CCc1cc(N2CCN3CCCCC3C2)n2nccc2n1 (stereo unspecified) | -1.12
Cc1nnc2n1CCN(C(=O)COCCOc1ccccc1)C2 | 0.529
CCc1nc(CN2CCCN(C(=O)C(C)n3ccnc3)CC2)cs1 (stereo unspecified) | -13.8
O=C(CCn1nc(C(=O)Nc2ccccc2)ccc1=O)Nc1nccs1 | -2.83
CCn1c(C)cc(C(=O)N2CCC(NC(=O)c3cc(C)no3)CC2)c1C | -1.1
CN1CCCC(CCC(=O)N2CCc3[nH]c(-c4ccccc4)nc3C2)C1 (stereo unspecified) | -4.13
CC(=O)N(Cc1noc(C)n1)C1CCN(Cc2ccncc2Cl)C1 (stereo unspecified) | 5.87
CC(NC(=O)c1ccsc1)c1ccc2c(c1)NC(=O)CO2 (stereo unspecified) | -11.7
O=C(NS(=O)(=O)c1ccccc1C(F)(F)F)c1cccc2c1OCCO2 | 5.56
CN1CCC2(CCN(CC3CC3)CC2)C1=O | 10.9
CCN(C(c1cccnc1)c1ccc2c(c1)CCC2)S(C)(=O)=O (stereo unspecified) | 5.82
CC(C(=O)N1CCCC1)S(=O)(=O)Cc1noc(C(C)(C)C)n1 (stereo unspecified) | -1.1
COCc1noc(-c2ccc(N(C)Cc3ncccc3C)nc2)n1 | -0.0612
N#Cc1cccc(NC(=O)N[C@H](CO)Cc2ccc(O)cc2)c1 | 0.597
Cc1ccc(-c2nnc(CN3CCCC(Cn4cncn4)C3)o2)cc1 (stereo unspecified) | -9.07
Cc1ccc2c(ccn2CCC(=O)NC[C@@H]2CCCN3CCCC[C@H]23)c1 | 2.29
O=C(c1cc(-c2ccco2)nc2c(Cl)cccc12)N1CCS(=O)(=O)CC1 | -1.99
COc1cc(CN(C)C(C)c2ccccn2)cc2c1OCO2 (stereo unspecified) | 8.97
CN(CC(=O)N1CCCCC1Cn1cccn1)Cc1ccccc1 (stereo unspecified) | -3.99

Compound | cytotoxicity at 10 µM [%]
O=C(c1cnccn1)N1CCCC2(CCN(Cc3ccc(F)cc3)C2)C1 (stereo unspecified) | -153
CN(CC1CCN(CCO)CC1)CC(O)c1ccc(F)cc1 (stereo unspecified) | -52.8
CC(C)C[C@H](NC(=O)Nc1ccc(F)c(Cl)c1)C(=O)O | -43
O=c1oc(-c2cccs2)nn1CC(O)c1ccc2c(c1)CCC2 (stereo unspecified) | 5.33
CCc1noc(CN2CCN(C(=O)Cc3ccc(F)cc3)CC2)n1 | 10.4
CN(C)Cc1nnc(C2CCCN(c3nc(C(N)=O)cs3)C2)n1C (stereo unspecified) | 1.05
Cn1ncc2c(=O)[nH]c(N3CCCC3c3cccs3)nc21 (stereo unspecified) | -0.53
CO[C@@H]1CC[C@H]2[C@H]1OCCN2C(=O)c1ccco1 | -148
COc1ccccc1C(=O)N1CCOC2(CCCN(C(C)=O)C2)C1 (stereo unspecified) | -72.9
O=C(NC1CCN(c2cc(-n3ccnc3)ncn2)CC1)c1ccncc1 | 5.94
O=C(NCCC1=CCCCC1)C1CCCN(c2ccc3nncn3n2)C1 (stereo unspecified) | 4.01
Cc1nc2sccn2c1CN(CCCN(C)C)Cc1ccco1 | -0.215
Cc1nc(NC(=O)COCC2CC2)ccc1Br | -1.51
CC(C)n1nccc1NC(=O)CN1CCc2sccc2C1 | 0.583
CS(=O)(=O)N1CCN(C(=O)c2cc(-c3cccs3)cs2)CC1 | 1.8
O=C(NCc1cccs1)NCC1(O)CCc2ccccc2C1 (stereo unspecified) | -13.8
COc1cccc(-c2noc(C3CCN(Cc4ccc(C)cc4)C3)n2)c1 (stereo unspecified) | -5.89
Cc1cnc(C(=O)N2CCc3ncnc(C)c3CC2)cn1 | -6.51
